# The list is not random: actives were taken first. Their share in the collection is about 3.4%.
# IMP-1 inh-1 – inhibitors of Pseudomonas aeruginosa IMP-1 metallo-beta-lactamase | AID 1556 | purified IMP-1, nitrocefin hydrolysis, epi-absorbance fluorescence | inhibition, % at 5.6 µM | actives 0.45% (n = 290,000);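 active means inhibition above the mean plus 3 SD of all compounds in the same screening run, cut at about 4.5% in these data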;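 further: 0% = IMP-1 with DMSO and 100% = DMSO wells lacking enzyme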
#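 Test system: recombinant IMP-1 enzyme, purified / Medium: HEPES buffer pH 7.1 with ZnSO4 and Brij 35 / Doses: single dose, 5.6 µM / Times: 25 °C, 15 min preincubation, 25 min reaction / Detection: Epi-absorbance via hydrolysed-nitrocefin quenching of white-plate fluorescence, 480/530 nm, EDTA stop / Evaluation: percent inhibition from optical density relative to buffer-blank wells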
# MEKK2mut PB1 HTS – signal of MEK5 binding to mutant human MEKK2 PB1 domain; bead flow cytometry, Alexa488-MEK5 binding to MEKK2 mutant; actives 0.35% (n = 290,000); AID 1530; percent response, % at 10 µM; in the data active means percent response above about 24%, passing the limit was not always enough
# MEKK2 WT-MEK5 – raises or lowers MEK5 binding to wildtype human MEKK2 PB1 domain; Q9Y2U5; bead flow cytometry, Alexa488-MEK5 binding to MEKK2 WT; actives lie on both sides; binding response (% of control), % at 10 µM; actives 1.1% (n = 290,000); in the data active means binding response below about 67% or above about 130%
# MEKK3 PB1 HTS – modulators (inhibitors or enhancers) of MEK5 binding to human MEKK3 PB1 domain | bead-based flow cytometry, Alexa488-MEK5 binding to MEKK3; actives lie on both sides; 0 = blocked by unlabeled MEK5, 100 = vehicle | binding response (% of control), % at 10 µM | actives 1.4% (n = 290,000);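 active means binding response more than 3 SD above or below the average of its plate-row segment, actives on both sides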;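 further: Alexa488 bead fluorescence after subtracting the streptavidin-only scavenger bead signal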
# VIM-2 inhibitor – inhibitors of Pseudomonas aeruginosa VIM-2 metallo-beta-lactamase; purified VIM-2, nitrocefin hydrolysis, epi-absorbance fluorescence; inhibition, % at 5.6 µM; actives 0.89% (n = 290,000);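 active means inhibition above the mean of all tested compounds plus 3 SD, cutoff set per screening run, cut at about 7.5% in these data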;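 further: red hydrolysis product quenches plate fluorescence so inhibitors raise well fluorescence; 0% = enzyme with DMSO and 100% = DMSO without enzyme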
# IMP-1 inh-2 – blocks IMP-1 metallo-beta-lactamase in VIM-2 selectivity screen; shares compounds with VIM-2 inhibitor; purified IMP-1, nitrocefin hydrolysis, epi-absorbance fluorescence; inhibition, % at 5.6 µM; 1,300 tested, under 10 active; AID 1856; call rule not given here;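 further: 0% = enzyme with vehicle and 100% = vehicle without enzyme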
# VIM-2 FRET inh – inhibits VIM-2 in FRET assay to exclude epi-absorbance artifacts; shares compounds with VIM-2 inhibitor; AID 1857; inhibition, % at 5.6 µM; actives 23% (n = 1,300); purified VIM-2, CCF2 FRET substrate hydrolysis;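 active means inhibition above the mean of all tested compounds plus 3 SD, cut at about 19% in these data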;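 further: 0% = VIM-2 plus DMSO and 100% = no enzyme wells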
# TEM-1 inh – selectivity counter-screen for VIM-2 inhibitors: E. coli TEM-1 inhibitors. shares compounds with VIM-2 inhibitor. Purified TEM-1, nitrocefin hydrolysis, epi-absorbance fluorescence. inhibition, % at 5.6 µM. actives 3% (n = 1,300);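 active means inhibition above that campaign's mean inhibition plus 3 SD, cut at about 0.46% in these data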;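 further: 0% = TEM-1 with DMSO and 100% = TEM-1 with 100 µM potassium clavulanate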
# Target sequence (P62593 whole entry, looked up): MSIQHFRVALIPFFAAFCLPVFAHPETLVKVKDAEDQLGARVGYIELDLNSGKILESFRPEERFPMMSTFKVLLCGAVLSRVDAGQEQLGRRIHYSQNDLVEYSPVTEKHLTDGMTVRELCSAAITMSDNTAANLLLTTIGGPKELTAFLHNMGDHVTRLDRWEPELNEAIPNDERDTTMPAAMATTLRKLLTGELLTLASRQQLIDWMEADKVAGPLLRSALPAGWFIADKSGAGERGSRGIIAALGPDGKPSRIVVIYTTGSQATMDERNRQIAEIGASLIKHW
# VIM-2 inh conf – confirmation of P. aeruginosa VIM-2 metallo-beta-lactamase inhibitors. shares compounds with VIM-2 inhibitor. purified VIM-2, nitrocefin hydrolysis, epi-absorbance. inhibition, % at 5.6 µM. actives 96% (n = 1,300);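 active means inhibition of the VIM-2 beta-lactamase enzyme above about 11% from the earlier first-round screen, limit read from the data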;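 further: 0% = VIM-2 with DMSO and 100% = buffer wells without enzyme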
# MEKK2wt confirm – raises or lowers MEK5 binding to wildtype human MEKK2, retest. actives 2.4% (n = 5,900). shares compounds with MEKK3 PB1 HTS. binding response (% of control), % at 10 µM. bead flow cytometry, Alexa488-MEK5 binding to MEKK2 WT; actives lie on both sides. AID 1892; in the data active means binding response below about 16% or above about 210%; inactive means in between
# MEKK2mut confirm – signal of MEK5 binding to mutant human MEKK2, retest; shares compounds with MEKK3 PB1 HTS; bead flow cytometry, Alexa488-MEK5 binding to MEKK2 mutant; percent response, % at 10 µM; actives 2% (n = 5,900); in the data active means percent response mostly above about 71%, no sharp cut-off; inactive means mostly below about 38%;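 further: higher means compound restores mutant binding toward wildtype level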
# MEKK3 confirm – MEKK3-MEK5 PB1 inhibition, single concentration confirmation; bead flow cytometry, Alexa488-MEK5 binding to MEKK3; stronger effect = lower value; shares compounds with MEKK3 PB1 HTS; actives 1.8% (n = 5,900); AID 1894; binding response (% of control), % at 10 µM;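 active means binding response below 72% of control, or above a set upper limit, though filed actives all read lower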;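 further: 100% = DMSO only wells and 0% = binding blocked by excess unlabeled MEK5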
# * = called active by the depositor; . = not tested or not shown; [ ] = dose if it differs, or a comment.
SMILES,IMP-1 inh-1,MEKK2mut PB1 HTS,MEKK2 WT-MEK5,MEKK3 PB1 HTS,VIM-2 inhibitor,IMP-1 inh-2,VIM-2 FRET inh,TEM-1 inh,VIM-2 inh conf,others
CSc1nc(NCC(C)O)c2c3c(sc2n1)CN(C)CC3 (stereo not drawn),-3,4,103,100,5,.,.,.,.,
COc1ccc(C(=O)N2CCN(Cc3ccc4c(c3)OCO4)CC2)cc1OC,-1,12,109,98,-2,.,.,.,.,
O=C1Nc2cc(C(=O)NCCCN3CCCC3)ccc2S/C1=C\c1ccccc1,0,18,153*,105,14*,-2,32*,-6,23*,
O=C(c1ccc(F)cc1)N1CCC(N2CCCCCC2)CC1,-1,4,115,106,-1,.,.,.,.,
Cc1cc2cc(CN(CC3CCCO3)C(=S)NCc3ccco3)c(=O)[nH]c2cc1C (stereo not drawn),-1,0,103,147*,4,.,.,.,.,MEKK2wt confirm=102;MEKK2mut confirm=-1;MEKK3 confirm=100
Oc1ccc(-c2n[nH]c(=S)n2-c2ccc3c(c2)OCCO3)c(O)c1,-5,-1,85,70*[inhibitor],17*,-2,36*,-8,19*,MEKK2wt confirm=105;MEKK2mut confirm=-2;MEKK3 confirm=97
Cn1nccc1NC(=O)Nc1cccc(Cl)c1,-2,-5,91,91,-2,.,.,.,.,
CN1CCN(c2ccc(NC(=O)c3ccc(-c4ccc(Cl)cc4)o3)cc2)CC1,-1,43*,171*,108,28*,-4,1,-12,42*,MEKK2wt confirm=195;MEKK2mut confirm=72*;MEKK3 confirm=114
CSc1nc2sc3c(c2c(=S)[nH]1)CC(C)(C)OC3,-2,2,105,106,15*,-3,21*,-7,19*,
CCOC(=O)N1CCC(Nc2ccc3nnc(-c4ccccc4)n3n2)CC1,-4,1,107,104,15*,-3,0,-3,24*,
Cc1nn2c(NCCCn3ccnc3)cc(C(C)C)nc2c1-c1ccccc1,-1,-4,98,86,20*,-3,-26,-6,29*,
COc1cc(/C=C/c2noc(-c3ccccc3O)n2)cc(OC)c1OC,-3,-2,95,109,-4,.,.,.,.,
CC1CCCN(c2nc3c(c(=O)n(C)c(=O)n3C)n2CCSc2nc3ccccc3s2)C1 (stereo not drawn),-4,1,96,100,-3,.,.,.,.,
COc1ccc2[nH]c(C(=O)O)c(CCN3C(=O)c4cccc([N+](=O)[O-])c4C3=O)c2c1,-2,-7,95,97,14*,-3,79*,-6,65*,
CCSc1nncn1/N=C/c1ccc(OC)c(OC)c1,-2,5,104,100,24*,-3,0,-6,41*,
CC(=O)N/C(=N/c1nc(C)cc(C)n1)Nc1cccc(C)c1,-3,3,104,105,4,.,.,.,.,
COc1ccccc1Nc1nc(NCCCN(C)C)nc(N)c1[N+](=O)[O-],-5,47,145*,111,27*,-3,3,-7,44*,MEKK2wt confirm=144;MEKK2mut confirm=29;MEKK3 confirm=103
CC(=C/c1ccccc1)/C=N/n1c(-c2ccco2)n[nH]c1=S,-2,2,96,104,17*,-3,38*,-7,23*,
CC(C)COC(=O)c1nnsc1NC(=O)Nc1ccccc1,0,-13,81,76*[inhibitor],-4,.,.,.,.,MEKK2wt confirm=96;MEKK2mut confirm=-6;MEKK3 confirm=103
O=C(NNS(=O)(=O)c1ccc(F)cc1)c1ccccc1O,-4,8,109,100,-3,.,.,.,.,
NC(=O)c1cnn2c(C(F)(F)F)cc(-c3ccc(F)cc3)nc12,1,-1,93,103,16*,-5,-1,-8,16*,
Cn1c(=O)c2c(ncn2CC(=O)N2CCOCC2)n(C)c1=O,-2,0,102,100,0,.,.,.,.,
c1ccc(CN2CCN(CCCNc3ccc4nnc(-c5ccccc5)n4n3)CC2)cc1,-2,24*,132,114,62*,0,4,0.8*,76*,MEKK2wt confirm=161;MEKK2mut confirm=38;MEKK3 confirm=111
Cc1ccc2c(c1)C=CC(C)N2C(=O)c1ccccc1 (stereo not drawn),-2,9,102,103,0,.,.,.,.,
O=C(N/N=C/c1c(O)n(-c2ccc(Cl)cn2)c(=O)c2ccccc12)C1CC1,-1,14,111,98,-2,.,.,.,.,
SMILES,IMP-1 inh-1,MEKK2mut PB1 HTS,MEKK2 WT-MEK5,MEKK3 PB1 HTS,VIM-2 inhibitor,IMP-1 inh-2,VIM-2 FRET inh,TEM-1 inh,VIM-2 inh conf,others
COCc1c(C(=O)N/N=C(\C)c2ccc(Cl)s2)nnn1-c1nonc1N,-3,-2,96,99,-4,.,.,.,.,
NS(=O)(=O)c1ccc(NC(=O)CCCC(=O)O)cc1,-2,-4,100,103,-1,.,.,.,.,
CN(C)c1ccc(C2/C(=C(/O)c3ccccc3)C(=O)C(=O)N2CCCC(=O)O)cc1 (stereo not drawn),-1,-3,105,107,0,.,.,.,.,
NS(=O)(=O)c1cccc(-n2cnnn2)c1,-3,4,103,102,-1,.,.,.,.,
O=C(c1ccc2[nH]c3c(c2c1)CCCC3)N1CCN(c2ccc(F)cc2)CC1,-1,-1,103,100,1,.,.,.,.,
COc1ccc([N+](=O)[O-])cc1/C=N/NC(=O)CNC(=O)C(c1ccccc1)c1ccccc1,-2,1,109,165*,-2,.,.,.,.,MEKK2wt confirm=99;MEKK2mut confirm=0;MEKK3 confirm=99
CCCCNC(=O)c1cc2c(=O)n3cccc(C)c3nc2s1,-4,4,103,104,21*,-3,-11,-5,25*,
Cc1[nH]c2ccccc2c1C(=O)COc1ccccc1F,0,-39,103,106,-3,.,.,.,.,
Cc1ccc(NC(=O)c2snc3c(=O)[nH]cnc23)cc1C,-1,3,101,101,-2,.,.,.,.,
CN1CCc2c(sc(NC(=O)Cc3ccccc3)c2C(N)=O)C1,3,-4,97,97,1,.,.,.,.,

# Screens: PubChem BioAssay, several laboratories
